Screening data: PubChem BioAssay, several laboratories
An excerpt weighted towards active compounds, which were near 5.7% of everything screened.
SKKanGAS inh: S. pyogenes SKKanGAS growth inhibitors in kanamycin, primary screen, streptokinase expression inhibitor project, SKKanGAS strain, BacTiter-Glo luminescence. 6 h. inhibition, % at 7.5 µM. 300,000 tested, 1.3% active. AID 1662, 2009;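 active = mean replicate score, as percent of positive control median, at least 50; inconclusive = mean below 50 but one replicate at or above 50; inactive = mean and every replicate below 50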;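 note: strain carries kanamycin resistance gene driven by streptokinase promoter and grows in 40 µg/ml kanamycin; loss of luminescence reflects streptokinase promoter inhibition or plain growth inhibition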
CSC inhib: cancer stem cell viability inhibitors, primary screen, luminescence | AID 2717, 2010 | inhibition, % at 7.5 µM | 300,000 tested, 1.1% active | cancer stem cell-like cells viability; in the data active = inhibition above about 75%; inconclusive = no clear call, values can overlap the other calls; tested in HMLE shEcad cells
Calb FLC: C. albicans growth inhibition with fluconazole, primary screen, CaCi-2 strain, Alamar Blue fluorescence; C. albicans CaCi-2 (fluconazole-resistant clinical isolate) + fluconazole, 48 h; 300,000 tested, 0.57% active; AID 1979, 2009; growth inhibition, % (concentration not given with the values);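 active = growth inhibition above about 58% in most replicates, limit read from the data, passing the limit was not always enough; inconclusive = exactly half the replicates above a set limit; inactive = most replicates below a set limit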;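 note: all wells also contain fluconazole at 8 µg/ml as a sub-toxic cotreatment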
T cruzi inh: inhibitors of intracellular T. cruzi growth, primary screen, luminescence, NIH3T3 host cells | T. cruzi beta-gal in NIH3T3, 90 h | inhibition, % (no concentration beside the values) | AID 1885, 2009 | 300,000 tested, 1.4% active;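 active = mean inhibition across valid replicates above about 55%, limit read from the data; inconclusive = mean below that limit but half or more replicates reach it; inactive = mean below it, under half of replicates reach it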;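 note: signal also drops with host cell toxicity which is not excluded here; higher percent means less beta-gal luminescence so fewer parasites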
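System: mouse NIH/3T3 fibroblasts infected with β-gal-expressing T. cruzi Tulahuen C4 / Input: NIH/3T3 cells, 5,000 per well / Buffer or medium: Low-serum DMEM with 2% FBS / Probe or stimulus: 5000 reporter trypomastigotes per well / Schedule: ≥90 h infection period, 3 h prior cell attachment / Measured by: GalScreen luminescence, 60 min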
Mdm2-MdmX inh: inhibitors of human Mdm2-MdmX association, primary screen, cell-based, luminescence, split luciferase, SaOS-2, uHTS; AID 485346, 2010; 330,000 tested, 3% active; inhibition, % at 8 µM; Protein Mdm4 (Homo sapiens) + E3 ubiquitin-protein ligase Mdm2 (Homo sapiens), …; SaOS-2 split-luciferase Mdm2/MdmX complementation;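 active = inhibition of at least 50% at 8 µM in the primary screen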
Beta apoptosis: inhibitors of cytokine-induced beta cell apoptosis, primary screen, luminescence; INS-1E cytokine-induced death, ATP luminescence, 48 h; percent of positive-control rescue, neutral wells zero; protection from apoptosis, % (test concentration not listed); 300,000 tested, 0.8% active; AID 435005, 2010;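 active = Every replicate reaches about 75%, or at least half do and their mean reaches it too, limit read from the data; inconclusive = At least half of replicates reach the limit but their mean does not; inactive = Under half of replicates reach the limit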;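 note: higher means more ATP so stronger rescue from cytokine killing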
Numbers stand for hits; – = inactive; ? = inconclusive; · = no result given.

SMILES	SKKanGAS inh	CSC inhib	Calb FLC	T cruzi inh	Mdm2-MdmX inh	Beta apoptosis
C=CCOc1ccccc1OCC(O)CNC(C)C (configuration not stated)	·	–	·	·	–	–
C/C(=N\NC(=O)COc1ccc(C)cc1C(C)C)c1cc2ccccc2o1	57	·	–	–	–	–
Cc1cc(C(=O)CCl)c(C)n1Cc1ccco1	–	–	–	80	–	–
COc1ccc2sc(-c3ccc(SC)cc3)c(C#CCO)c2c1	·	83	·	·	–	–
COc1ccc(CNc2oc(COc3ccc(Cl)cc3)nc2C#N)cc1	–	·	–	66	–	–
COc1ccc(C/C(O)=C(\C#N)c2nc3ccccc3s2)cc1	–	·	94	–	–	·
COc1ccc(C(=O)NCc2ccc3[nH]c(C)cc3c2)cc1OC	–	–	–	–	–	–
CC(C)(C)c1ccc(-c2nc3c(C#N)c(-c4ccc5c(c4)OCO5)ccn3n2)cc1	–	–	?	64	–	–
COc1ccc(CNC(=O)[C@@H](C)NC(=O)C2CCN(C(=O)[C@@H](N)CCSC)CC2)cc1	–	–	–	–	–	–
CN1CCN(C2Cc3cc(F)ccc3Sc3ccc(Cl)cc32)CC1 (configuration not stated)	–	–	–	–	–	–
COc1ccccc1N1C(N)=NC(N)=NC1(C)C	–	·	–	–	–	–
COc1ccc(/C=C/C(=O)N(c2ccccn2)C2CCCCC2)cc1OC	–	–	83.4	–	–	–
CCOc1ccc(C(=O)Nc2nnc(C3=COCCO3)o2)cc1	72	–	–	–	–	–
CCCCSc1nc2sc3c(c2c(=O)n1-c1ccccc1)CCN(C)C3	–	–	–	55	–	–
CCOc1ccc(/C=N/NC(=O)c2[nH]c3ccc(C)cc3c2C)cc1	–	–	–	–	–	–
N#C/C(=C/c1ccc(N2CCCCCC2)o1)c1ccc(Cl)cc1	–	–	–	65	–	81
Cc1ccc(-c2csc(-c3c[nH]c4ccccc34)n2)c(C)c1	92	99	–	–	–	–
CCCCc1c(C)nc2nc(SCc3ccc(Cl)cc3)[nH]n2c1=O	–	–	–	–	·	–
COc1cc(/C=N/NC(=O)c2nnn(-c3nonc3N)c2C(C)C)ccc1OCc1ccc(F)cc1	58	–	–	–	–	–
Cc1nn(Cc2c(F)c(F)c(F)c(F)c2F)c(C)c1NC(=O)c1ccc(COc2ccc(Cl)cc2Cl)o1	–	–	–	66.7	–	–
COc1ccc(OC)c(N2CC(O)=C(c3nc4ccccc4s3)C2=N)c1	–	–	–	–	–	–
CC(=O)OCC1=C(C(=O)O)N2C(=O)C(NC(=O)COc3ccc(F)cc3)C2SC1 (configuration not stated)	·	·	·	·	–	·
CN1CCC(OC(=O)c2cccc(Cl)c2)CC1	–	117	–	60	–	–
COc1ccc(C(CNS(=O)(=O)c2ccc(F)cc2)N2CCN(C)CC2)cc1 (configuration not stated)	–	·	–	–	–	–
Cc1ccn2c(NC3CCCCC3)c(-c3cccc(-c4cccc(Cl)c4)c3)nc2c1	–	102	–	–	–	–
SMILES	SKKanGAS inh	CSC inhib	Calb FLC	T cruzi inh	Mdm2-MdmX inh	Beta apoptosis
CN(C)CCCNc1ccc(-c2cc(Nc3cccc(Cl)c3)ncn2)cn1	–	81	–	–	–	–
C=C1CCC[C@]2(C)C[C@H]3OC(=O)C(CNC(CC)CO)[C@H]3CC12 (some centres not stated)	–	–	–	–	–	–
c1ccc(-c2oc3ncnc(NCCCN4CCOCC4)c3c2-c2ccccc2)cc1	–	–	–	–	–	–
Cc1nc2ccccc2c(=O)n1/N=C/c1c(O)ccc2ccccc12	–	–	–	–	–	85
COc1ccc(N2CCN(C(=O)COC(=O)CCc3ccccc3OC)CC2)cc1	–	–	–	–	–	–
COc1ccccc1-n1c(SCC(=O)NC2CC2)nc2ccccc2c1=O	·	–	·	·	–	–
Cc1nc2ccccc2c(=O)n1/N=C/c1cc(Br)ccc1O	–	–	–	–	–	–
Oc1cccc2ccc(/C=C/c3ccccc3Cl)nc12	99	–	–	–	–	–
O=C(/C=C/c1ccc(F)cc1)Nc1cccc(S(=O)(=O)N2CCOCC2)c1	·	–	·	·	–	–
CCCCOc1cc(NCc2ccccc2)c2ncn(C(C)C)c2c1	·	·	·	·	–	80
O=[N+]([O-])c1ccc(S(=O)(=O)Nc2nc3ccccc3nc2Nc2ccccc2)cc1	–	–	105	–	–	–
CC(=O)c1ccc(N2CCN(C(=O)c3ccc(Cn4c(=S)[nH]c5ccc(N6CCOCC6)cc5c4=O)cc3)CC2)cc1	–	–	–	70	–	–
COc1cc(CC(=O)OCC(=O)c2ccc(F)cc2)cc(OC)c1OC	·	–	·	·	–	–
CC(C)(C)c1nc(SCC(=O)c2ccccc2)c2ccccc2n1	62	–	–	–	–	–
COc1cccc(-c2c(C#N)c(N)nc3c2c(C)nn3-c2ccccc2)c1O	–	–	–	–	–	–
C[C@@H]1COC(=O)[C@H](CC(=O)OC(C)(C)C)C/C=C\C[C@@H](CC(=O)N[C@H](CO)Cc2ccccc2)C(=O)N1	·	–	·	·	–	–
O=C(N/N=C/c1ccc(O)cc1O)/C(=C/c1ccccc1)CCO	–	97	–	–	–	85
COc1ccc(C2=CSC3=NCCN23)cc1Br	–	–	–	–	–	·
CC(C)(OC(=O)c1ccc(F)cc1)c1cc2ccccc2c(=O)o1	·	–	·	·	–	–
Fc1ccccc1N=C1NN=C(c2ccccc2)CS1	67	–	–	–	–	97
COCCCN(CC(=O)Nc1ccc(F)cc1)S(=O)(=O)c1cccs1	·	–	·	·	–	–
COc1ccccc1NC(=O)NC1(C)CCS(=O)(=O)C1 (configuration not stated)	–	·	–	–	–	·
C=CCn1c(SCC(=O)NCCO)nc2sc(C)c(C)c2c1=O	–	–	–	–	–	–
Cc1ccc2nc(N/C(=N/S(=O)(=O)c3ccc(F)cc3)c3ccccc3)sc2c1	51	–	–	–	–	–
COC(=O)c1sccc1NC(=O)CC1NCCNC1=O (configuration not stated)	–	–	–	–	–	–
CCCCNC(=S)N/N=C/c1cccc(OCC)c1O	–	–	–	–	–	–
CCC(=O)Nc1ccc(Cl)c(NC(=O)c2c(OC)cccc2OC)c1	–	–	–	–	–	·
CC(=O)Nc1c2c(nn1-c1ccc(F)cc1)CSC2	–	–	–	–	–	–
O=C(CN1CC[n+]2c(-c3cccs3)csc21)c1ccc(Br)cc1	–	–	–	60	–	–
